Assay outcomes from PubChem BioAssay.
SENP6 block – SENP6 protease inhibition. 330,000 tested, 1.8% active. Recombinant SENP6 catalytic domain, aminoluciferin luminescence. AID 2599. inhibition, % at 10 µM. Q9GZR1;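 active = inhibition above about 50% at the single tested dose, limit read from the data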
SENP1 FRET inh – blocks the human SENP1 SUMO protease catalytic domain; Q9P0U3; recombinant SENP1 catalytic domain, CyPet-SUMO1-YPet FRET cleavage; inhibition, % at 10 µM; 360,000 tested, 0.21% active; AID 624204;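 active = inhibition at least 30% at 10 µM, raw YFP signal under a set limit, fluorescence ratio 0.5 to 1.5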
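Controls: no-enzyme wells low, DMSO-plus-enzyme wells high control. Test system: human recombinant His6-tagged SENP1 catalytic domain enzyme. Reagent: SFCypet-SUMO1-SFYpet FRET protein substrate, 25 nM final. Doses: one dose per compound, 10 µM, 0.5% DMSO. Detection: FRET, CFP and YFP emission. Timing: 50 min reaction at room temperature.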
SENP8 block-1 – SENP8 protease inhibition; AID 2540; purified SENP8, Z-RLRGG-aminoluciferin cleavage, luminescence; 330,000 tested, 1.2% active; inhibition, % at 10 µM; in the data active = inhibition above about 50%
Target sequence (Q96LD8 whole entry, looked up): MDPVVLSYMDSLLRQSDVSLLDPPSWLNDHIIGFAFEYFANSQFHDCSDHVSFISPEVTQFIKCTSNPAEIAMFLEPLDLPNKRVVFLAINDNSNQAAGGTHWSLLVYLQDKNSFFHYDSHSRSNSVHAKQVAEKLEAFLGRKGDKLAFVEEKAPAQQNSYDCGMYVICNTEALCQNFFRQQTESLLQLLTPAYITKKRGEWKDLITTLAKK
SENP8 block-2 – SENP8 (human) protease inhibition; recombinant SENP8, Nedd8 substrate fluorescence; inhibition, % at 20 µM; 360,000 tested, 0.64% active; in the data active = inhibition mostly above about 40%, no sharp cut-off; inactive = mostly below about 27%
UCH37 DUB inh – blocks the human deubiquitinase UCH37. AID 588478. 330,000 tested, 0.33% active. Q9Y5K5. purified proteasome/UCH37, Ub-AMC cleavage fluorescence. inhibition, % (test concentration not listed);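 active = mean inhibition over replicate wells above about 20%, limit read from the data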
Target sequence (Q9Y5K5 whole entry, looked up): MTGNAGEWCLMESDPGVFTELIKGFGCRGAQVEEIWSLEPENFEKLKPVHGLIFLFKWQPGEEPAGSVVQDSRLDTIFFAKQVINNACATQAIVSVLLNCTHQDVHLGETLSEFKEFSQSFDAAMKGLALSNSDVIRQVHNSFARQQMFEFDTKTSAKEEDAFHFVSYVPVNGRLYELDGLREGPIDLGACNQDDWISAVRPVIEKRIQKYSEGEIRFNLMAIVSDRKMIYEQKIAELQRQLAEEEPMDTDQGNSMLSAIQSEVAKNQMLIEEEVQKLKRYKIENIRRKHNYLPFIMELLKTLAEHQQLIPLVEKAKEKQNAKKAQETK
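Material: Human UCH37 enzyme supplied as purified proteasome complex | Schedule: 30 min preincubation with enzyme, 25 min cleavage at room temperature | Detection: AMC fluorescence 355/460 nm | Measure: % inhibition of Ub-AMC cleavage fluorescence | Controls: Wells without proteasome as full block, compound-free enzyme plus substrate as uninhibited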
SENP7 inh – blocks the human protease SENP7; Q9BQF6; recombinant SENP7, Z-RLRGG-aminoluciferin luminescence, 40 min; inhibition, % at 5 µM; 330,000 tested, 1.5% active;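 active = inhibition above about 50% at the single test dose, limit read from the data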
SENP1 conf – SENP1 (human) inhibition, single concentration confirmation; shares compounds with SENP1 FRET inh; recombinant SENP1, CyPet-SUMO1-YPet FRET cleavage; inhibition, % at 10 µM; 520 tested, 34% active; in the data active = inhibition mostly above about 35%, no sharp cut-off; inactive = mostly below about 32%
SENP1 kin conf – SENP1 (human) inhibition, kinetic confirmation | shares compounds with SENP1 FRET inh | recombinant SENP1, CyPet-SUMO1-YPet FRET kinetic cleavage | inhibition, % at 10 µM | 520 tested, 26% active; in the data active = inhibition mostly above about 32%, no sharp cut-off; inactive = mostly below about 29%
Of the large screens only hits and unclear results are named; the others gave an inactive call (follow-up assays come after a bar, where shown). Most compounds without a hit are left out; they make up all but 2.6% or so of the library.

CC(=NNC(=S)Nc1ccc(C)cc1)c1cc2ccccc2o1	none (no result: SENP6 block, SENP1 FRET inh, SENP8 block-1, SENP8 block-2, SENP7 inh)
O=C(CNC(=O)C1COc2ccccc2O1)NN=Cc1cc(Br)c(O)c(Br)c1 (stereo not drawn)	none (no result: SENP6 block, SENP1 FRET inh, SENP8 block-1, SENP8 block-2, SENP7 inh)
CN(C)c1cccc2c(S(=O)(=O)N3CCOCC3)cccc12	SENP1 FRET inh 41 | SENP1 conf inactive | SENP1 kin conf inactive
Cc1cccc(C(=O)NN=Cc2ccc(OCC(=O)N3CCCCC3)cc2)c1	none (no result: SENP6 block, SENP1 FRET inh, SENP8 block-1, SENP8 block-2, SENP7 inh)
O=C(O)c1ccc(C=NNc2ncc(C(F)(F)F)cc2Cl)cc1	none (no result: SENP6 block, SENP1 FRET inh, SENP8 block-1, SENP8 block-2, SENP7 inh)
O=C(c1ccccc1)[C@@H]1[C@@H]2C(=O)N(c3ccc(F)cc3)C(=O)[C@@H]2C2CCCN21 (stereo partly drawn)	SENP1 FRET inh 76 | SENP1 conf 73 | SENP1 kin conf 48
CC(=NN1C(=O)c2ccccc2C1=O)c1cccc([N+](=O)[O-])c1	none (no result: SENP6 block, SENP1 FRET inh, SENP8 block-1, SENP8 block-2, SENP7 inh)
O=C(N/N=C(\CC(=O)c1cccs1)C(F)(F)F)c1ccncc1	SENP1 FRET inh 40 (no result: UCH37 DUB inh) | SENP1 conf 50 | SENP1 kin conf 38
COc1ccccc1NC(=O)c1cc2n(n1)C(C(F)(F)F)CC(c1ccc3c(c1)OCO3)N2 (stereo not drawn)	SENP1 FRET inh 38 | SENP1 conf inactive | SENP1 kin conf inactive
COc1ccc(N2C(=O)C3C(C2=O)C(C(=O)c2ccc(Cl)cc2)N2CCCC32)cc1 (stereo not drawn)	SENP1 FRET inh 71 | SENP1 conf 77 | SENP1 kin conf 50
COc1ccc2nc(SCC(=O)Nc3cc(C)on3)c(C#N)cc2c1	SENP1 FRET inh 48 | SENP1 conf inactive | SENP1 kin conf inactive
COc1ccc2c(-c3ccccc3)cc(SCC(N)=O)nc2c1	SENP1 FRET inh 30 | SENP1 conf inactive | SENP1 kin conf inactive
Nc1nnnn1N=Cc1ccc(Cl)cc1	none (no result: SENP6 block, SENP1 FRET inh, SENP8 block-1, SENP8 block-2, SENP7 inh)
CC(=NNc1ccc([N+](=O)[O-])cc1[N+](=O)[O-])c1ccc(-n2nncc2C(C)(C)C)cc1	none (no result: SENP6 block, SENP1 FRET inh, SENP8 block-1, SENP8 block-2, SENP7 inh)
C=C(C)Cn1c(SCC(=O)NN=Cc2ccccc2OCC(=O)O)nnc1-c1ccc(Br)cc1	none (no result: SENP6 block, SENP1 FRET inh, SENP8 block-1, SENP8 block-2, SENP7 inh)
CCOc1ccc(NC(=O)CN2CCN(CC(=O)Nc3ccc4c(c3)OCCO4)CC2)cc1	none
COc1ccc(-c2nc3ccccn3c2CN2CCN(c3ccccc3F)CC2)cc1	none
NC(=O)CCC(C(=O)O)N1C(=O)c2ccc(O)cc2C1=O (stereo not drawn)	SENP1 FRET inh 44 (no result: UCH37 DUB inh) | SENP1 conf 37 | SENP1 kin conf inactive
O=C1C=C(c2cccc(Cl)c2O)C[C@@H](c2ccc(Cl)cc2)C1	SENP1 FRET inh 58 | SENP1 conf 99 | SENP1 kin conf 76
c1coc(-c2nnc(-c3ccc4c(c3)OCO4)o2)c1	none (no result: SENP1 FRET inh, SENP8 block-2)
Cc1ccc(C(=O)OCC(=O)NC(C)c2ccccc2)s1 (stereo not drawn)	none
COc1ncc(-c2ccc(N3C(c4ccc([N+](=O)[O-])cc4)=Cc4ccccc4C3CC(C)=O)cc2)cn1 (stereo not drawn)	SENP1 FRET inh 48 (no result: SENP6 block, SENP8 block-1, UCH37 DUB inh, SENP7 inh) | SENP1 conf inactive | SENP1 kin conf inactive
O=C(NN=Cc1cccc(Cl)c1)c1ccc(Cn2cc(Br)c([N+](=O)[O-])n2)o1	none (no result: SENP6 block, SENP1 FRET inh, SENP8 block-1, SENP8 block-2, SENP7 inh)
Cc1cc(C)c2c(c1)/C(=N\N=c1\sc3ccccc3n1C)C(=O)N2	SENP1 FRET inh 37 (no result: UCH37 DUB inh) | SENP1 conf inactive | SENP1 kin conf inactive
Cc1cc(NC(=O)CSc2nc3ccccc3cc2C#N)no1	SENP1 FRET inh 55 | SENP1 conf 60 | SENP1 kin conf 50
CN(C)NC(=S)Nc1ccc2nc(-c3ccccn3)c(-c3ccccn3)nc2c1	SENP1 FRET inh 59 | SENP1 conf 38 | SENP1 kin conf inactive
O=C(O)c1ccccc1C(=O)Nc1ccccc1NC(=O)c1ccccc1C(=O)O	SENP1 FRET inh 88 | SENP1 conf inactive | SENP1 kin conf inactive
COc1cc(/C=C/c2ccc3c([N+](=O)[O-])cccc3n2)ccc1OCC(=O)O	SENP1 FRET inh 54 | SENP1 conf inactive | SENP1 kin conf inactive
Clc1ccc(Sc2oc(C=Nn3cnnc3)cc2Br)cc1	none (no result: SENP6 block, SENP1 FRET inh, SENP8 block-1, SENP8 block-2, SENP7 inh)
CCOC(=O)c1ccc(Nc2cc(C)nc(-c3ccccc3)n2)cc1	none (no result: UCH37 DUB inh)
